Measurements as given in the RNAGym collection of RNA variant scans (doi:10.1126/science.aae0568).
Variants at the floor of the assay were thinned out.

B1: tRNA (parent)
chain: GUUCCGUUGGCGUAAUGGUAACGCGUCUCCCUCCUAAGGAGAAGACUGCGGGUUCGAGUCCCGUACGGAACG

Variants of: B1
Experiment: yeast fitness relative to wild type (ratio to wild type); higher = fitter; tRNA-Arg(CCU), competitive growth, 37 C, YPD
In short: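 A pool of Saccharomyces cerevisiae strains, each with a tRNA-Arg(CCU) gene variant at the native genomic locus, was competed in YPD at 37°C for 24 hours across six parallel replicates. The variants had been chemically synthesised at a 3% per-site mutation rate over 69 sites, and gene amplicons before and after competition were read by 100-nucleotide paired-end sequencing. Darwinian fitness relative to wild type rested on changes in genotype frequencies. Genotypes required ≥ 100 starting reads, and estimates < 0.5 were set to 0.5.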

Row | Variant | yeast fitness
1 | C30G G48C | 0.624
2 | C30A C62G | 0.662
3 | C30A C61U A65U | ≤ 0.5
4 | C31A A42G A57U U59A | ≤ 0.5
5 | C30G A45C C46U | 0.612
6 | C30G U35C C62U | 0.551
7 | C30U C31A | 0.754
8 | C30U C31G | 0.79
9 | C30A G51C C62G | ≤ 0.5
10 | C30G A37C C46G | ≤ 0.5
11 | C31A A43G A65G | 0.702
12 | C30U G63C A69U | 0.527
13 | C30U C49G C61U | 0.547
14 | C30U C60G C61A A69G | ≤ 0.5
15 | C30G G58C | 0.637
16 | C30G C33G C34U A42U A65C | ≤ 0.5
17 | C30A U53G C60G C62A A70U | 0.515
18 | C30G C34G G39C A69C | ≤ 0.5
19 | C30U C55A C62U | ≤ 0.5
20 | C30U G51C G58C | ≤ 0.5
21 | C30G A43U G48C C55A | 0.557

Row | Variant | yeast fitness
22 | C30A G50A A65C | 0.628
23 | C30U A45G G48C G58C U59A | 0.548
24 | C30U U54A G68C | ≤ 0.5
25 | C30U C34G U53C A69C | ≤ 0.5
26 | C31A A40U U53G G56C C62G A70C | ≤ 0.5
27 | C30U C31G A65C | 0.821
28 | C30G A37G A65G | ≤ 0.5
29 | C30A U35C A37U | 0.547
30 | C30G A36G | 0.679
31 | C30G A36C | 0.561
32 | C30G A36U | 0.538
33 | C30U C34U A37U U59C A65U | ≤ 0.5
34 | C30U C46G G52A | 0.6
35 | C31A A37G G38A A40G | ≤ 0.5
36 | C30G U32A A40U A42C A65C | ≤ 0.5
37 | C30U C31U A37G A43G | ≤ 0.5
38 | C30A C49U G67U | 0.608
39 | C30G G56C C62U | ≤ 0.5
40 | C30G A40U C46U | 0.558
41 | C30U U47A G67C A70U | ≤ 0.5
42 | C30G U47A G68A | ≤ 0.5

Row | Variant | yeast fitness
43 | C30U C34G | 0.715
44 | C30G G67A | 0.619
45 | C30G G67U | 0.589
46 | C30G A69C | 0.687
47 | C30G A69G | ≤ 0.5
48 | C30A G63A U64C | 0.893
49 | C30U G48A G67A | ≤ 0.5
50 | C30G C46A C60A | ≤ 0.5
51 | C30U G44A A65C | 0.553
52 | C30U G68C | 0.813
53 | C30U U59A A69C | ≤ 0.5
54 | C30U G51A C55A | 0.686
55 | C30U G58A | 0.919
56 | C30U G58C | 0.822
57 | C30U U53G A69U | ≤ 0.5
58 | C30G G58C G63C | ≤ 0.5
59 | C30G C33G A70U | 0.532
60 | C30A G44C U59A | ≤ 0.5
61 | C30U A43C G67U | 0.571
62 | C30U G51A C66U A70C | ≤ 0.5
63 | C30G G51C A65G | ≤ 0.5

Row | Variant | yeast fitness
64 | C30G C46G | 0.693
65 | C30U A43U U54A | 0.541
66 | C30G U32A C66U | ≤ 0.5
67 | C31A A40G A43C G44A | ≤ 0.5
68 | C30U G50C C61G | ≤ 0.5
69 | C30A C49A C60U | ≤ 0.5
70 | C30A G48C | 0.797
71 | C30G C49A U53C | 0.563
72 | C30G C49A U54G | ≤ 0.5
73 | C31A A43G A70U | 0.708
74 | C30G C33G G48C C60A | 0.586
75 | C30U A65U C66G | ≤ 0.5
76 | C30G C60U | 0.552
77 | C30G C60G | 0.521
78 | C30G C60A | 0.739
79 | C30U C49A | 0.547
80 | C30U C49G | 0.718
81 | C31A A40U A42G | 0.606
82 | C30A U32G G67A A69C | ≤ 0.5
83 | C30A G44A A45C A70U | ≤ 0.5
84 | C30G U32A A40G C61G | ≤ 0.5
